# ChEMBL document CHEMBL5550111, “Design, synthesis and biological evaluation of aryloxy thiophosphoramidate triesters of anticancer nucleoside analogues” (Bioorg Med Chem, 2024)
# Legend:
# MIA PaCa-2 [1] = test: Cytotoxicity against human MIA PaCa-2 cells assessed as maximum inhibition of cell viability upto 198 uM incubated for 72 hrs by MTS assay relative to control; type: functional; details: up to 198 µM
# Summary of the method: (§1)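 Cells seeded at 0.5 to 100 × 10^3 per well the day before drug addition, then exposed to compound for 72 h. MTS added afterwards, with a further 4 h at 37 °C, and absorbance read. Tested in duplicate at 9 serial 3.16-fold dilutions, top concentration 198 μM. MI% is the maximum inhibition of viability across the tested range.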
# HepG2 [2] = test: Cytotoxicity against human HepG2 cells assessed as maximum inhibition of cell viability upto 198 uM incubated for 72 hrs by MTS assay relative to control; type: functional; details: up to 198 µM; summary of the method: as §1
# RPMI-8226 [3] = test: Cytotoxicity against human RPMI-8226 cells assessed as maximum inhibition of cell viability upto 198 uM incubated for 72 hrs by MTS assay relative to control; type: functional; details: up to 198 µM; summary of the method: as §1
# NCI-H1975 = test: Cytotoxicity against human NCI-H1975 cells assessed as maximum inhibition of cell viability upto 198 uM incubated for 72 hrs by MTS assay relative to control; type: functional; details: up to 198 µM; summary of the method: as §1
# HepG2 [4] = test: Cytotoxicity against human HepG2 cells assessed as inhibition of cell viability incubated for 72 hrs by MTS assay; type: functional, cell-based; details: HepG2, 72 h
# Summary of the method: (§2)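 Cells seeded at 0.5 to 100 × 10^3 per well the day before treatment, then exposed for 72 h to 9 serial concentrations (3.16-fold dilutions, top 198 μM), in duplicate. MTS added for a final 4 h at 37 °C and absorbance read. IC50 is the concentration giving 50% loss of viability. MI% is the maximum inhibition over the tested range.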
# COLO 205 [5] = test: Cytotoxicity against human COLO 205 cells assessed as inhibition of cell viability incubated for 72 hrs by MTS assay; type: functional, cell-based; details: COLO 205, 72 h; summary of the method: as §2
# RT112/84 [6] = test: Cytotoxicity against human RT112/84 cells assessed as maximum inhibition of cell viability upto 198 uM incubated for 72 hrs by MTS assay relative to control; type: functional; details: up to 198 µM; summary of the method: as §1
# HT-29 [7] = test: Cytotoxicity against human HT-29 cells assessed as maximum inhibition of cell viability upto 198 uM incubated for 72 hrs by MTS assay relative to control; type: functional; details: up to 198 µM; summary of the method: as §1
# SK-MES-1 [8] = test: Cytotoxicity against human SK-MES-1 cells assessed as inhibition of cell viability incubated for 72 hrs by MTS assay; type: functional, cell-based; details: SK-MES-1, 72 h; summary of the method: as §2
# OVCAR-3 [9] = test: Cytotoxicity against human OVCAR-3 cells assessed as maximum inhibition of cell viability upto 198 uM incubated for 72 hrs by MTS assay relative to control; type: functional; details: up to 198 µM; summary of the method: as §1
# RPMI-8226 [10] = test: Cytotoxicity against human RPMI-8226 cells assessed as inhibition of cell viability incubated for 72 hrs by MTS assay; type: functional, cell-based; details: RPMI-8226, 72 h; summary of the method: as §2
# OVCAR-3 [11] = test: Cytotoxicity against human OVCAR-3 cells assessed as inhibition of cell viability incubated for 72 hrs by MTS assay; type: functional, cell-based; details: OVCAR-3, 72 h; summary of the method: as §2
# RT112/84 [12] = test: Cytotoxicity against human RT112/84 cells assessed as inhibition of cell viability incubated for 72 hrs by MTS assay; type: functional, cell-based; details: RT112/84, 72 h; summary of the method: as §2
# COLO 205 [13] = test: Cytotoxicity against human COLO 205 cells assessed as maximum inhibition of cell viability upto 198 uM incubated for 72 hrs by MTS assay relative to control; type: functional; details: up to 198 µM; summary of the method: as §1
# SK-MES-1 [14] = test: Cytotoxicity against human SK-MES-1 cells assessed as maximum inhibition of cell viability upto 198 uM incubated for 72 hrs by MTS assay relative to control; type: functional; details: up to 198 µM; summary of the method: as §1
# MIA PaCa-2 [15] = test: Cytotoxicity against human MIA PaCa-2 cells assessed as inhibition of cell viability incubated for 72 hrs by MTS assay; type: functional, cell-based; details: MIA PaCa-2, 72 h; summary of the method: as §2
# HT-29 [16] = test: Cytotoxicity against human HT-29 cells assessed as inhibition of cell viability incubated for 72 hrs by MTS assay; type: functional, cell-based; details: HT-29, 72 h; summary of the method: as §2
# PC-3 [17] = test: Cytotoxicity against human PC-3 cells assessed as inhibition of cell viability incubated for 72 hrs by MTS assay; type: functional, cell-based; details: PC-3, 72 h; summary of the method: as §2
# [18] = Cytotoxicity against human T24/83 cells assessed as inhibition of cell viability incubated for 72 hrs by MTS assay; type: functional, cell-based; details: T24/83, 72 h; summary of the method: as §2
# BXPC-3 [19] = test: Cytotoxicity against human BXPC-3 cells assessed as maximum inhibition of cell viability upto 198 uM incubated for 72 hrs by MTS assay relative to control; type: functional; details: up to 198 µM; summary of the method: as §1
# PANC-1 [20] = test: Cytotoxicity against human PANC-1 cells assessed as inhibition of cell viability incubated for 72 hrs by MTS assay; type: functional, cell-based; details: PANC-1, 72 h; summary of the method: as §2
# BXPC-3 [21] = test: Cytotoxicity against human BXPC-3 cells assessed as inhibition of cell viability incubated for 72 hrs by MTS assay; type: functional, cell-based; details: BXPC-3, 72 h; summary of the method: as §2
# MDA-MB-231 [22] = test: Cytotoxicity against human MDA-MB-231 cells assessed as inhibition of cell viability incubated for 72 hrs by MTS assay; type: functional, cell-based; details: MDA-MB-231, 72 h; summary of the method: as §2
# A2780 [23] = test: Cytotoxicity against human A2780 cells assessed as inhibition of cell viability incubated for 72 hrs by MTS assay; type: functional, cell-based; details: A2780, 72 h; summary of the method: as §2
# PC-3 [24] = test: Cytotoxicity against human PC-3 cells assessed as maximum inhibition of cell viability upto 198 uM incubated for 72 hrs by MTS assay relative to control; type: functional; details: up to 198 µM; summary of the method: as §1
# MDA-MB-231 [25] = test: Cytotoxicity against human MDA-MB-231 cells assessed as maximum inhibition of cell viability upto 198 uM incubated for 72 hrs by MTS assay relative to control; type: functional; details: up to 198 µM; summary of the method: as §1
# A2780 [26] = test: Cytotoxicity against human A2780 cells assessed as maximum inhibition of cell viability upto 198 uM incubated for 72 hrs by MTS assay relative to control; type: functional; details: up to 198 µM; summary of the method: as §1
# PANC-1 [27] = test: Cytotoxicity against human PANC-1 cells assessed as maximum inhibition of cell viability upto 198 uM incubated for 72 hrs by MTS assay relative to control; type: functional; details: up to 198 µM; summary of the method: as §1
Structure (SMILES),Imax (MIA PaCa-2 [1]) [%],Imax (HepG2 [2]) [%],Imax (RPMI-8226 [3]) [%],Imax (NCI-H1975) [%],IC50 (HepG2 [4]) [nM],IC50 (COLO 205 [5]) [nM],Imax (RT112/84 [6]) [%],Imax (HT-29 [7]) [%],IC50 (SK-MES-1 [8]) [nM],Imax (OVCAR-3 [9]) [%],IC50 (RPMI-8226 [10]) [nM],IC50 (OVCAR-3 [11]) [nM],IC50 (RT112/84 [12]) [nM],Imax (COLO 205 [13]) [%],Imax (SK-MES-1 [14]) [%],IC50 (MIA PaCa-2 [15]) [nM],IC50 (HT-29 [16]) [nM],IC50 (PC-3 [17]) [nM],IC50 [18] [nM],Imax (BXPC-3 [19]) [%],other results
Nc1nc(=O)n([C@H]2C[C@H](O)[C@@H](CO)O2)cc1F,85,67,100,91,53900,20,67,83,90,58,11800,740,90,88,67,300,130,–,–,–,–
C[C@H](NP(=O)(OC[C@H]1O[C@@H](n2ccc(N)nc2=O)C(F)(F)[C@@H]1O)Oc1ccccc1)C(=O)OCc1ccccc1 (stereo partly drawn) [FOSGEMCITABINE PALABENAMIDE],69,57,–,–,1160,1820,79,64,110,16,–,119000,110,72,79,120,480,1090,50,64,IC50 (PANC-1 [20]): 3960 nM; IC50 (BXPC-3 [21]): 330 nM; IC50 (MDA-MB-231 [22]): 1000 nM; IC50 (A2780 [23]): 270 nM; Imax (PC-3 [24]): 65%; Imax (MDA-MB-231 [25]): 71%; Imax (A2780 [26]): 76%; Imax (PANC-1 [27]): 45%
C[C@H](NP(=O)(OC[C@H]1O[C@@H](n2cc(F)c(=O)[nH]c2=O)C[C@@H]1O)Oc1cccc2ccccc12)C(=O)OCc1ccccc1 (stereo partly drawn) [FOSIFLOXURIDINE NAFALBENAMIDE],96,62,93,72,24500,140,77,81,320,92,5900,6910,320,–,77,1470,520,–,–,–,–
Nc1ccn([C@@H]2O[C@H](CO)[C@@H](O)C2(F)F)c(=O)n1 [GEMCITABINE],68,53,–,–,16700,110,88,64,1220,35,–,67200,1220,86,88,40,70,460,< 20,79,IC50 (PANC-1 [20]): 680 nM; IC50 (BXPC-3 [21]): 1810 nM; IC50 (MDA-MB-231 [22]): 3700 nM; IC50 (A2780 [23]): 320 nM; Imax (PC-3 [24]): 61%; Imax (MDA-MB-231 [25]): 74%; Imax (A2780 [26]): 85%; Imax (PANC-1 [27]): 43%
